Drawing on ChEMBL document CHEMBL5038573, “Total Synthesis of Laucysteinamide A, a Monomeric Congener of Somocystinamide A” (J Nat Prod, 2021), this text covers IC50 for five compounds.

One series relates to NCI-H460. As to the kind of experiment: Cytotoxicity against human NCI-H460 cells assessed as cell growth inhibition incubated for 48 hrs by MTT assay. It is filed as functional, cell-based. Put shortly: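 NCI-H460 cells seeded at 6.66 × 10³ cells/mL in RPMI 1640 with FBS and grown 24 h (37 °C, 5% CO₂). Nine half-log dilutions (top 127–300 μM) added, final 1% v/v DMSO and PEG400, six replicates per concentration. After 48 h, MTT for 25 min, then dissolved in DMSO and read at 570 and 630 nm.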
On the technique in general: Tetrazolium dyes change colour on reduction, which living cells bring about.

A further series concerns Artemia salina. The series can be described thus: (§1) Toxicity in brine shrimp assessed as induction of lethality incubated for 24 hrs by microscopic analysis. It is filed as organism-based.
A short description of series [1]: as §1. The format is organism-based, Artemia salina. The settings on record: Artemia salina (brine shrimp).
Another series deals with A549. The series can be described thus: Cytotoxicity against human A549 cells assessed as cell growth inhibition incubated for 48 hrs by MTT assay. It is filed as functional, cell-based. The settings on record: A549, 48 h.
Where [2] appears, read: Homo sapiens, NCI-H460, 48 h, read-out: IC50.

Each structure is given as a SMILES string.

For the compound `CCC/C=C/N(C)C(=O)CCCCCCCCCC/C=C/[C@@H]1CSC(C)=N1`, the IC50 in the series on NCI-H460 (setting [2]) is 33 µM; in the series on Artemia salina, “Not Active”.

`C=CC/C=C/N(C)C(=O)CCC`: in the series on NCI-H460 (setting [2]), the IC50 is greater than 248 µM. Also, the IC50 at 24 h in series [1] is greater than 100 µM.

As to `C=CC/C=C/N(C)C(=O)CCCCCCCCCC/C=C/[C@@H]1CSC(C)=N1`, the IC50 with NCI-H460 (setting [2]) worked out at 20 µM. Besides, the IC50 at 24 h in series [1] was greater than 100 µM.

Regarding `C=CC/C=C/N(C)C(=O)CCCCCCCC/C=C/[C@H](CSSC[C@@H](/C=C/CCCCCCCCC(=O)N(C)/C=C/CC=C)NC(C)=O)NC(C)=O`, the figures for the IC50 result with NCI-H460 (nci-h460) and with A549 were “Not Active” and 0.046 µM, respectively. Further, the IC50 at 24 h in series [1] is greater than 130 µM.

As for `C=CC/C=C/N(C)C(=O)c1ccccc1`, the IC50 in the series with NCI-H460 (setting [2]) is greater than 300 µM. Besides, the IC50 at 24 h in series [1] was greater than 100 µM.

By IC50 is commonly meant the point on the concentration scale where inhibition reaches its midpoint.
